Test results taken from ChEMBL document CHEMBL2203146, “Search for anticonvulsant and analgesic active derivatives of dihydrofuran-2(3H)-one” (Bioorg Med Chem, 2012).
The source made the active and inactive calls.

Assays:
Mus musculus [1] = test: […] activity in ip dosed albino CF1 mouse assessed as inhibition of phenylbenzoquinone-induced writhing administered after 30 mins prior challenge; assay type: functional
Procedure, shortened: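 Male Albino Swiss (CD-1) mice, 6-8 per dose. Compound given ip in 0.5% methylcellulose. 30 min later, 0.25 ml of 0.02% phenylbenzoquinone injected. After 5 min, writhes counted over 10 min. % effect = (vehicle mean − drug mean)/vehicle mean × 100. ED50 derived; Student's t-test.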

Mus musculus [2] = test: Analgesic activity in albino CF1 mouse assessed as inhibition of heat-induced paw licking or jumping behaviour administered after 30 mins prior heat challenge by hot plate method; assay type: functional
Mus musculus [3] = test: Toxicity in albino CF1 mouse assessed as proconvulsant activity at 30 to 300 mg/kg, ip after 0.5 to 4 hrs; assay type: organism-based; design: route intraperitoneal; details: in vivo
Procedure, shortened: (§1)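 CF No. 1 male mice dosed ip at 30, 100 or 300 mg/kg (saline or 0.5% methylcellulose), then given pentetrazole 85 mg/kg sc as 0.5% solution in posterior midline. Watched 30 min. Protection means no threshold seizure (single clonic spasm episode of at least 5 s). Expressed as protected/tested.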

Mus musculus [4] = test: Anticonvulsant activity in albino CF1 mouse assessed as protection against subcutaneous metrazol-induced seizures at 30 to 300 mg/kg, ip after 0.5 to 4 hrs; assay type: functional, organism-based; procedure, shortened: as §1
Mus musculus [5] = test: Neurotoxicity in albino CF1 mouse assessed as minimal motor impairment at 300 mg/kg, ip after 4 hrs by rotorod test; assay type: toxicity, organism-based; design: dose 300 mg/kg, route intraperitoneal; details: in vivo
Procedure, shortened: (§2)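 Rotarod in male CF No. 1 mice after ip dosing (30, 100, 300 mg/kg; saline or 0.5% methylcellulose) at 15–240 min. Knurled plastic rod, 1-inch diameter, 6 rpm. Toxicity means failing to stay on for 1 min on three successive attempts. Recorded as toxic/tested.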

Mus musculus [6] = test: Neurotoxicity in albino CF1 mouse assessed as minimal motor impairment at 300 mg/kg, ip after 0.5 hr by rotorod test; assay type: toxicity, organism-based; design: dose 300 mg/kg, route intraperitoneal; details: in vivo; procedure, shortened: as §2
Mus musculus [7] = test: Neurotoxicity in albino CF1 mouse assessed as minimal motor impairment at 100 mg/kg, ip after 4 hrs by rotorod test; assay type: toxicity, organism-based; design: dose 100 mg/kg, route intraperitoneal; details: in vivo; procedure, shortened: as §2
Mus musculus [8] = test: Neurotoxicity in albino CF1 mouse assessed as minimal motor impairment at 100 mg/kg, ip after 0.5 hr by rotorod test; assay type: toxicity, organism-based; design: dose 100 mg/kg, route intraperitoneal; details: in vivo; procedure, shortened: as §2
Mus musculus [9] = test: Anticonvulsant activity in albino CF1 mouse assessed as protection against maximal electroshock-induced seizures at 300 mg/kg, ip after 4 hrs; assay type: functional, organism-based; design: dose 300 mg/kg
Procedure, shortened: (§3)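 Male albino CF No. 1 mice (18–25 g) dosed ip at 30, 100 and 300 mg/kg in saline or 0.5% methylcellulose, tested 15, 30, 60 and 240 min after dosing. Maximal electroshock seizures elicited with 60-cycle alternating current. Scored as animals protected/animals tested, small qualitative groups.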

Mus musculus [10] = test: Anticonvulsant activity in albino CF1 mouse assessed as protection against maximal electroshock-induced seizures at 300 mg/kg, ip after 0.5 hr; assay type: functional, organism-based; design: dose 300 mg/kg; procedure, shortened: as §3
Mus musculus [11] = test: Anticonvulsant activity in albino CF1 mouse assessed as protection against maximal electroshock-induced seizures at 100 mg/kg, ip after 4 hrs; assay type: functional, organism-based; design: dose 100 mg/kg; procedure, shortened: as §3
Mus musculus [12] = test: Anticonvulsant activity in albino CF1 mouse assessed as protection against maximal electroshock-induced seizures at 100 mg/kg, ip after 0.5 hr; assay type: functional, organism-based; design: dose 100 mg/kg; procedure, shortened: as §3
Mus musculus [13] = test: Anesthetic activity in […] assessed as latency in response to thermal stimuli administered as 2% solution, sc measured after 15 mins by modified tail immersion test; assay type: functional, albino CF1
Mus musculus [14] = test: Anesthetic activity in albino CF1 mouse assessed as latency in response to thermal stimuli administered as 1% solution, sc measured after 15 mins by modified tail immersion test; assay type: functional
Procedure, shortened: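 Male Albino Swiss (CD-1) mice, 6-8 per group, tested at 1% and 2% compound concentration. Tail distal 3 cm immersed in water at 50 ± 0.5 °C 15 min after treatment. Tail-withdrawal latency recorded with a 20 s cutoff. Value is % difference in latency vs vehicle-treated mice. Mean ± SEM, Student's t-test.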

Mus musculus [15] = test: Neurotoxicity in albino CF1 mouse assessed as minimal motor impairment at 30 mg/kg, ip after 4 hrs by rotorod test; assay type: toxicity, organism-based; design: dose 30 mg/kg, route intraperitoneal; details: in vivo; procedure, shortened: as §2
Mus musculus [16] = test: Neurotoxicity in albino CF1 mouse assessed as minimal motor impairment at 30 mg/kg, ip after 0.5 hr by rotorod test; assay type: toxicity, organism-based; design: dose 30 mg/kg, route intraperitoneal; details: in vivo
Procedure, shortened: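 Male albino CF No. 1 mice, compound ip in saline or 0.5% methylcellulose. Rotarod: 1-inch knurled rod at 6 rpm. Toxicity is failure to stay on the rod for 1 min on three successive attempts. Expressed as toxic/tested.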

Mus musculus [17] = test: Neurotoxicity in albino CF1 mouse assessed as minimal motor impairment at 100 mg/kg, ip after 1 hr by rotorod test; assay type: toxicity, organism-based; design: dose 100 mg/kg, route intraperitoneal; details: in vivo; procedure, shortened: as §2
Mus musculus [18] = test: Neurotoxicity in albino CF1 mouse assessed as minimal motor impairment at 100 mg/kg, ip after 0.25 hr by rotorod test; assay type: toxicity, organism-based; design: dose 100 mg/kg, route intraperitoneal; details: in vivo; procedure, shortened: as §2
Mus musculus [19] = test: Anticonvulsant activity in albino CF1 mouse assessed as protection against maximal electroshock-induced seizures at 30 mg/kg, ip after 0.5 hr; assay type: functional, organism-based; design: dose 30 mg/kg
Procedure, shortened: (§4)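 Male albino CF No. 1 mice, 18–25 g. Compound in saline or 0.5% methylcellulose, ip. Seizures elicited by 60-cycle alternating current maximal electroshock. Result expressed as animals protected/animals tested.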

Mus musculus [20] = test: Anticonvulsant activity in albino CF1 mouse assessed as protection against maximal electroshock-induced seizures at 30 mg/kg, ip after 4 hrs; assay type: functional, organism-based; design: dose 30 mg/kg; procedure, shortened: as §4
Mus musculus [21] = test: Anticonvulsant activity in albino CF1 mouse assessed as protection against maximal electroshock-induced seizures at 100 mg/kg, ip after 1 hr; assay type: functional, organism-based; design: dose 100 mg/kg; procedure, shortened: as §3
Mus musculus [22] = test: Anticonvulsant activity in albino CF1 mouse assessed as protection against maximal electroshock-induced seizures at 100 mg/kg, ip after 0.25 hr; assay type: functional, organism-based; design: dose 100 mg/kg; procedure, shortened: as §3
Rattus norvegicus [23] = test: Anticonvulsant activity in po dosed Sprague-Dawley rat assessed as protection against maximal electroshock-induced seizures measured after 0.25 to 4 hrs; assay type: functional
Procedure, shortened: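 Male Sprague-Dawley rats, 100–150 g, dosed orally at 30 mg/kg. Maximal electroshock (60-cycle alternating current) applied at time points after dosing. Scored as animals protected/animals tested.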

Rattus norvegicus [24] = test: Neurotoxicity in Sprague-Dawley rat assessed as minimal motor impairment at 30 mg/kg, po after 4 hrs by rotorod test; assay type: toxicity, organism-based; design: dose 30 mg/kg, route oral; details: in vivo
Rattus norvegicus [25] = test: Neurotoxicity in Sprague-Dawley rat assessed as […] at 30 mg/kg, po after 2 hrs […]; assay type: toxicity, organism-based; design: dose 30 mg/kg, route oral; details: in vivo
Rattus norvegicus [26] = test: Neurotoxicity in Sprague-Dawley rat assessed as […] at 30 mg/kg, po after 1 hr […]; assay type: toxicity, organism-based; design: dose 30 mg/kg, route oral; details: in vivo
Rattus norvegicus [27] = test: Neurotoxicity in Sprague-Dawley rat assessed as minimal motor impairment at 30 mg/kg, po after 0.5 hr by rotorod test; assay type: toxicity, organism-based; design: dose 30 mg/kg, route oral; details: in vivo
Rattus norvegicus [28] = test: Neurotoxicity in Sprague-Dawley rat assessed as […] at 30 mg/kg, po after 0.25 hr […]; assay type: toxicity, organism-based; design: dose 30 mg/kg, route oral; details: in vivo
Rattus norvegicus [29] = test: Anticonvulsant activity in Sprague-Dawley rat assessed as protection against maximal electroshock-induced seizures at 30 mg/kg, po after 4 hrs; assay type: functional, organism-based; design: dose 30 mg/kg
Procedure, shortened: (§5)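 Male Sprague-Dawley rats (100–150 g), compound given orally at 30 mg/kg, dissolved in saline or suspended in 0.5% methylcellulose. Maximal electroshock seizures elicited with 60-cycle alternating current. Result recorded as number protected/number tested at each time point.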

Rattus norvegicus [30] = test: Anticonvulsant activity in Sprague-Dawley rat assessed as protection against maximal electroshock-induced seizures at 30 mg/kg, po after 2 hrs; assay type: functional, organism-based; design: dose 30 mg/kg; procedure, shortened: as §5
Rattus norvegicus [31] = test: Anticonvulsant activity in Sprague-Dawley rat assessed as protection against maximal electroshock-induced seizures at 30 mg/kg, po after 1 hr; assay type: functional, organism-based; design: dose 30 mg/kg; procedure, shortened: as §5
Rattus norvegicus [32] = test: Anticonvulsant activity in Sprague-Dawley rat assessed as protection against maximal electroshock-induced seizures at 30 mg/kg, po after 0.5 hr; assay type: functional, organism-based; design: dose 30 mg/kg; procedure, shortened: as §5
Rattus norvegicus [33] = test: Anticonvulsant activity in Sprague-Dawley rat assessed as protection against maximal electroshock-induced seizures at 30 mg/kg, po after 0.25 hr; assay type: functional, organism-based; design: dose 30 mg/kg; procedure, shortened: as §5

Structure (SMILES): O=C1OCCC1N1CCc2ccccc2C1 (racemic)
- ED50 (Mus musculus [1]): 3.7 mg/kg
- ED50 (Mus musculus [2]): 32.4 mg/kg
- Activity (Mus musculus [3]): Toxic
- Activity (Mus musculus [4]): inactive
- Activity (Mus musculus [5]): Non-toxic
- Activity (Mus musculus [6]): Non-toxic
- Activity (Mus musculus [7]): Non-toxic
- Activity (Mus musculus [8]): Non-toxic
- Activity (Mus musculus [9]): inactive
- Activity (Mus musculus [10]): inactive
- Activity (Mus musculus [11]): inactive
- Activity (Mus musculus [12]): inactive

Structure (SMILES): COc1ccc(Cl)cc1N1CCN(C2CCOC2=O)CC1 (racemic)
- Activity (Mus musculus [13]): 29%
- Activity (Mus musculus [14]): 12%
- ED50 (Mus musculus [1]): 19 mg/kg
- ED50 (Mus musculus [2]): 28.1 mg/kg
- Activity (Mus musculus [4]): inactive
- Activity (Mus musculus [15]): Non-toxic
- Activity (Mus musculus [16]): Toxic
- Activity (Mus musculus [5]): Toxic
- Activity (Mus musculus [6]): Toxic
- Activity (Mus musculus [7]): Toxic
- Activity (Mus musculus [17]): Toxic
- Activity (Mus musculus [8]): Toxic
- Activity (Mus musculus [18]): Non-toxic
- Activity (Mus musculus [19]): inactive
- Activity (Mus musculus [20]): inactive
- Activity (Mus musculus [9]): inactive
- Activity (Mus musculus [10]): Active
- Activity (Mus musculus [11]): inactive
- Activity (Mus musculus [21]): inactive
- Activity (Mus musculus [12]): inactive
- Activity (Mus musculus [22]): inactive

Structure (SMILES): O=C1OCCC1N1CCN(c2cccc(C(F)(F)F)c2)CC1 (racemic)
- Activity (Mus musculus [13]): 149%
- Activity (Mus musculus [14]): 81%
- ED50 (Mus musculus [1]): 0.8 mg/kg
- ED50 (Mus musculus [2]): 1.3 mg/kg
- ED50 (Rattus norvegicus [23]): 112 mg/kg
- Activity (Rattus norvegicus [24]): Non-toxic
- Activity (Rattus norvegicus [25]): Non-toxic
- Activity (Rattus norvegicus [26]): Non-toxic
- Activity (Rattus norvegicus [27]): Toxic
- Activity (Rattus norvegicus [28]): Non-toxic
- Activity (Rattus norvegicus [29]): Active
- Activity (Rattus norvegicus [30]): Active
- Activity (Rattus norvegicus [31]): inactive
- Activity (Rattus norvegicus [32]): inactive
- Activity (Rattus norvegicus [33]): inactive
- Activity (Mus musculus [4]): inactive
- Activity (Mus musculus [5]): Non-toxic
- Activity (Mus musculus [6]): Toxic
- Activity (Mus musculus [7]): Non-toxic
- Activity (Mus musculus [8]): Non-toxic
- Activity (Mus musculus [9]): inactive
- Activity (Mus musculus [10]): Active
- Activity (Mus musculus [11]): Active
- Activity (Mus musculus [12]): inactive

Structure (SMILES): C/C(Nc1ccccc1)=C1\CCOC1=O
- Activity (Rattus norvegicus [24]): Non-toxic
- Activity (Rattus norvegicus [25]): Non-toxic
- Activity (Rattus norvegicus [26]): Non-toxic
- Activity (Rattus norvegicus [27]): Non-toxic
- Activity (Rattus norvegicus [28]): Non-toxic
- Activity (Rattus norvegicus [29]): inactive
- Activity (Rattus norvegicus [30]): inactive
- Activity (Rattus norvegicus [31]): inactive
- Activity (Rattus norvegicus [32]): inactive
- Activity (Rattus norvegicus [33]): inactive
- Activity (Mus musculus [4]): inactive
- Activity (Mus musculus [5]): Non-toxic
- Activity (Mus musculus [6]): Toxic
- Activity (Mus musculus [7]): Non-toxic
- Activity (Mus musculus [17]): Non-toxic
- Activity (Mus musculus [8]): Non-toxic
- Activity (Mus musculus [18]): Non-toxic
- Activity (Mus musculus [9]): inactive
- Activity (Mus musculus [10]): Active
- Activity (Mus musculus [11]): inactive
- Activity (Mus musculus [21]): inactive
- Activity (Mus musculus [12]): inactive
- Activity (Mus musculus [22]): Active
